Positions of bridges follow the written chain, without caps; N, C: chain ends. Residues, ends and D or L forms follow the SMILES beside them.

The assay has as its target T1, Accessory gene regulator protein A (Staphylococcus aureus) (UniProt P0A0I7).
T1 sequence (whole entry): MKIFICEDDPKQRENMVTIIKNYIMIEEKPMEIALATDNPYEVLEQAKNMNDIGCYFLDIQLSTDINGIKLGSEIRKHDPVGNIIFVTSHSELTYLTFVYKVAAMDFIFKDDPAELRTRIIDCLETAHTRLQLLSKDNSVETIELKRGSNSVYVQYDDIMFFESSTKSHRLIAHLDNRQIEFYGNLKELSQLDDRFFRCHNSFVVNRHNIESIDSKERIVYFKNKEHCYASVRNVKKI
Briefly: Inhibition of AGR quorum sensing system-mediated delta toxin production in methicillin-resistant Staphylococcus aureus AH2759 incubated for 15 hrs by Western blotting analysis. The method, boiled down: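 Cultures from the agr P3-lux plate were pooled and filtered (0.22 μm). Medium (2.5 μL) was run on 15% SDS-PAGE and transferred to PVDF. Blots were blocked overnight at 4 °C in milk/BSA in TBST, then probed 1 h at rt with rabbit anti-delta toxin (1:2000) and HRP anti-rabbit (1:10 000). Detection was chemiluminescence on X-ray film. AIP-2-treated cultures were included.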
In general terms: In western blotting, separated proteins are transferred to a membrane and probed.
Consider `CC(=O)C(O)c1cc(O)c2c(c1)C(=O)c1cc(O)cc(O)c1C2=O` (centres undefined), for which the inhibition entry is “Dose-dependent effect”.

As for `O=C(O)c1cc(O)c2c(c1)C(=O)c1cc(O)c(O)c(O)c1C2=O`, the inhibition entry was “Dose-dependent effect”.

As to `O=C1c2cc(O)cc(O)c2C(=O)c2c(O)cc(CO)cc21`, the inhibition result is “Dose-dependent effect”.

With `CC(C)C[C@@H]1NC(=O)[C@H](CO)NC(=O)[C@H](CO)NC(=O)[C@@H](NC(=O)[C@H](C)NC(=O)[C@H](CC(N)=O)NC(=O)[C@@H](NC(=O)CN)C(C)C)CSC(=O)[C@H](Cc2ccccc2)NC1=O` (H-GVNACSSLF; thioester 5-C), the inhibition result is “Dose-dependent effect”.

These data come from ChEMBL document CHEMBL3286243, “Polyhydroxyanthraquinones as quorum sensing inhibitors from the guttates of Penicillium restrictum and their analysis by desorption electrospray ionization mass spectrometry” (J Nat Prod, 2014).
